Results from PubChem BioAssay AID624353 (The Scripps Research Institute Molecular Screening Center, 2012).
The source made the active and inactive calls.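 How the source made its calls: active means insulin-degrading enzyme inhibitors with IC50 at or below 10 µM; inactive means the rest.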

Target: Insulin-degrading enzyme (Homo sapiens) (UniProt P14735)
Experiment: inhibition of recombinant WT IDE Abeta cleavage – biochemical, fluorescence polarization, FAbetaB substrate, round 2, counter-screen for IDE inhibitor project, late-stage follow-up (AID 624353)
How it was run: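 Detection: fluorescence polarization, ex 485 nm, em 525 nm / Material: recombinant wild-type insulin-degrading enzyme (IDE), purified enzyme / Schedule: reaction at room temperature / Repeats: each compound dose-response run in triplicate / Reagent: fluorescein-Aβ-biotin peptide substrate, 100 nM / Read-out: IC50 from normalized inhibition curve / Medium: HEPES buffer at pH 7.4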

Insulin-degrading enzyme (Homo sapiens), sequence (P14735 whole entry, looked up): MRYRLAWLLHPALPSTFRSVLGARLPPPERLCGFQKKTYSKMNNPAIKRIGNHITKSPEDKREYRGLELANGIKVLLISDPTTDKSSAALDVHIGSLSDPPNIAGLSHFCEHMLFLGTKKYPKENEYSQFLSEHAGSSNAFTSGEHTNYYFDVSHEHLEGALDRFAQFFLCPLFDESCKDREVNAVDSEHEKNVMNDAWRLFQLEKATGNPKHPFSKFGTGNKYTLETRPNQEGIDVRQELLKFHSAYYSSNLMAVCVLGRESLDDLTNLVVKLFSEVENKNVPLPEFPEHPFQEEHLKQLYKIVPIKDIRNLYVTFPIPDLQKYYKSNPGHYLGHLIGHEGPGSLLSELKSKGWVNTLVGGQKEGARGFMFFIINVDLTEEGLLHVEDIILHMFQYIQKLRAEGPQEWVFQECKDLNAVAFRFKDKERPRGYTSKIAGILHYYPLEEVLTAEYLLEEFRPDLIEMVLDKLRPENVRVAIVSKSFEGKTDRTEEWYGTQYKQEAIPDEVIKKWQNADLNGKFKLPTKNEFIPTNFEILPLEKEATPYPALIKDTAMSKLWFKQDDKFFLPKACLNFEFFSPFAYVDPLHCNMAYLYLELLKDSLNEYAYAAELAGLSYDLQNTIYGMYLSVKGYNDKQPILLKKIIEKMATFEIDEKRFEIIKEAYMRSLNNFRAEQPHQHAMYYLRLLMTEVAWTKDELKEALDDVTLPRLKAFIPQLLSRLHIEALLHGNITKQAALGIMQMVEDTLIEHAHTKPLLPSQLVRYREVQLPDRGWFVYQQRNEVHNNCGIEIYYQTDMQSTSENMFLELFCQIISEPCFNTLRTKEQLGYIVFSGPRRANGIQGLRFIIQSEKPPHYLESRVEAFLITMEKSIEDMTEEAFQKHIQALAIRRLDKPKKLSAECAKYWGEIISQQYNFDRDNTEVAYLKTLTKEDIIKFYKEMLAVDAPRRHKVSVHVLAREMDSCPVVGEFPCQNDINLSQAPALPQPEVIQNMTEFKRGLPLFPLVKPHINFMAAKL

| SMILES | IC50 |
| --- | --- |
| c1coc(Cn2c(SCc3nc4ccccc4[nH]3)nnc2-c2ccco2)c1 | > 33 µM (inactive) |
| COc1ccc(C(=O)N2CCN(C(=O)CCc3c[nH]c4ccccc34)CC2)cc1OC | > 33 µM (inactive) |
| c1coc(Cn2c(SCc3nc4ccccc4[nH]3)nnc2-c2cnccn2)c1 | > 33 µM (inactive) |
| COc1cccc(C(=O)N2CCN(C(=O)C3COc4ccccc4O3)CC2)c1 (centres undefined) | 4 µM |
| O=C(c1ccc2nc(C(F)(F)F)[nH]c2c1)N1CCN(C(=O)C2COc3ccccc3O2)CC1 (centres undefined) | 7 µM |
| COc1ccc(OCC(=O)N2CCN(C(=O)c3ccc(OC)c(OC)c3)CC2)cc1 | > 33 µM (inactive) |
| COc1ccc(C(=O)N2CCN(C(=O)C3CC(=O)N(c4ccccc4)C3)CC2)cc1OC (centres undefined) | > 33 µM (inactive) |
| COc1ccc(C(=O)N2CCN(C(=O)C(c3ccccc3)c3ccccc3)CC2)cc1OC | > 33 µM (inactive) |
| O=C(c1ccc(OCC2CCCO2)cc1)N1CCN(C(=O)C2COc3ccccc3O2)CC1 (centres undefined) | > 33 µM (inactive) |
| COc1cc(C(=O)N2CCN(C(=O)C3COc4ccccc4O3)CC2)cc(Cl)c1OC (centres undefined) | > 33 µM (inactive) |
| CC(=O)Nc1ccccc1C(=O)N1CCN(C(=O)C2COc3ccccc3O2)CC1 (centres undefined) | 6 µM |
| c1coc(Cn2c(SCc3nc4ccccc4[nH]3)nnc2-c2cccs2)c1 | > 33 µM (inactive) |
| Cc1ccc(-c2nnc(SCc3nc4ccccc4[nH]3)n2Cc2ccco2)cc1 | > 33 µM (inactive) |
| Cc1ccc(COCc2nnc(SCc3nc4ccccc4[nH]3)n2Cc2ccco2)cc1 | > 33 µM (inactive) |
| c1ccc(-c2nnc(SCc3nc4ccccc4[nH]3)n2Cc2ccco2)nc1 | > 33 µM (inactive) |
| Cc1nc(COc2ccc(C(=O)N3CCN(C(=O)C4COc5ccccc5O4)CC3)cc2)cs1 (centres undefined) | > 33 µM (inactive) |
| O=C(c1ccc(Oc2ccc(F)cc2)cc1)N1CCN(C(=O)C2COc3ccccc3O2)CC1 (centres undefined) | > 33 µM (inactive) |
| COc1ccc(C(=O)N2CCN(C(=O)COc3ccccc3)CC2)cc1OC | > 33 µM (inactive) |
| c1ccc(-c2nnc(SCc3nc4ccccc4[nH]3)n2Cc2ccco2)cc1 | > 33 µM (inactive) |
| Clc1ccc(COCc2nnc(SCc3nc4ccccc4[nH]3)n2Cc2ccco2)cc1 | > 33 µM (inactive) |
| O=C(c1ccc(Oc2ccccc2)cc1)N1CCN(C(=O)C2COc3ccccc3O2)CC1 (centres undefined) | > 33 µM (inactive) |
| CCOc1ccc(C(=O)N2CCN(C(=O)C3COc4ccccc4O3)CC2)cc1 (centres undefined) | > 33 µM (inactive) |
| COc1ccc(C(=O)N2CCN(C(=O)COc3ccc(C)cc3)CC2)cc1OC | > 33 µM (inactive) |
| COc1ccc(C(=O)N2CCN(C(=O)COc3ccc(Cl)cc3)CC2)cc1OC | > 33 µM (inactive) |
